Assay [1] deals with T1, Tyrosine-protein kinase JAK3 (Homo sapiens) (UniProt P52333).
T1 sequence (whole entry): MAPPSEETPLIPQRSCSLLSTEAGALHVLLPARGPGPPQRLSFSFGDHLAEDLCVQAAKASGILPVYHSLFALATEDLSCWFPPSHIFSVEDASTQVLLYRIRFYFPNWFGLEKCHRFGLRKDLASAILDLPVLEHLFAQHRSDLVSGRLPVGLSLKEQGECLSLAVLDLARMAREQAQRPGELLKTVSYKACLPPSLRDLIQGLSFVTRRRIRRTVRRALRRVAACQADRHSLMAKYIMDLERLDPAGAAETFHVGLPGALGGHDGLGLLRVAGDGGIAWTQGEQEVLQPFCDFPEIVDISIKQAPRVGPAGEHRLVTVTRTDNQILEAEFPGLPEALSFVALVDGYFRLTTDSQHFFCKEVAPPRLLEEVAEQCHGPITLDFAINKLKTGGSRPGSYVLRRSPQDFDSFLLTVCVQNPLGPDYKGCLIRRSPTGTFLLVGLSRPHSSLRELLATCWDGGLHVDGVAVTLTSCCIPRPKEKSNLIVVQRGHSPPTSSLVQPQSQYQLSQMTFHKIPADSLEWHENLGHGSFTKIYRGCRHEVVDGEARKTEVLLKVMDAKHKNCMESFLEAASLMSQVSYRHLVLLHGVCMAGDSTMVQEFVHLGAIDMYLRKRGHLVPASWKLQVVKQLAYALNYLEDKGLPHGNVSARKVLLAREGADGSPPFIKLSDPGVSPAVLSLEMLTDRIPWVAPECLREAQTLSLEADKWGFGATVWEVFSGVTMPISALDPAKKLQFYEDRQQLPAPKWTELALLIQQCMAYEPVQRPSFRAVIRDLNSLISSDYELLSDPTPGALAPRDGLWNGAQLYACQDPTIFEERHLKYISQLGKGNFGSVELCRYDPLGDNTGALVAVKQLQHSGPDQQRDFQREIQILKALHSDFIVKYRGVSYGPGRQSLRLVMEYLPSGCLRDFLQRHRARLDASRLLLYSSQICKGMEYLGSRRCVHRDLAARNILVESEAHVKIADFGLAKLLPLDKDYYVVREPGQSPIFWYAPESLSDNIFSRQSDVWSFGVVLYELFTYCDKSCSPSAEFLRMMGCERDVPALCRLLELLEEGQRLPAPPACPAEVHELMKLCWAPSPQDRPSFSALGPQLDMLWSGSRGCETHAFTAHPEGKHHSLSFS
Put plainly: Binding affinity to human JAK3 kinase domain 2 at 500 nM by cell-based competition binding assay relative to control in presence of DTT. The method, boiled down:
(§1)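 Competition binding screen (Ambit) across a panel of 90 kinases, scoring test ligand displacement of each kinase's binding relative to control. The screen ran under reducing conditions with 7.5 mM DTT.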

In assay [2] the target is T2, Serine/threonine-protein kinase Chk1 (Homo sapiens) (UniProt O14757).
T2 sequence (whole entry): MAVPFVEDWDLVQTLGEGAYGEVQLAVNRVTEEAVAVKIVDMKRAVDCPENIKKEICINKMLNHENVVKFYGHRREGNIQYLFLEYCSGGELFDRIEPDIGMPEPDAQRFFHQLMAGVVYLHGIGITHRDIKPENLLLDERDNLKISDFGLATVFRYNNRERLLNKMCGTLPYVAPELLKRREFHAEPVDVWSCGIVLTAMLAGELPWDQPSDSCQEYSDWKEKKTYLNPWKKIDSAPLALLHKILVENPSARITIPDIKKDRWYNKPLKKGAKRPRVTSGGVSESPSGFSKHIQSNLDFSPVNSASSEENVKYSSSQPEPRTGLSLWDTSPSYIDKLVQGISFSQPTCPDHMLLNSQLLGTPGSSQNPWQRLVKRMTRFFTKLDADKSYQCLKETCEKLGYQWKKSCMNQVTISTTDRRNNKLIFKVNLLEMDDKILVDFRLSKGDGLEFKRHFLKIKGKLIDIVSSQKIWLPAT
Kind of assay: Binding affinity to human CHEK1 at 500 nM by cell-based competition binding assay relative to control in presence of DTT. The method, boiled down:
(§2)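 Commercial (Ambit) competitive kinase-binding panel of 90 kinases measured the binding profile. Run under reducing conditions of 7.5 mM DTT. Binding is expressed relative to control.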

For assay [3], the target named is T3, Tyrosine-protein kinase ZAP-70 (Homo sapiens) (UniProt P43403).
T3 sequence (whole entry): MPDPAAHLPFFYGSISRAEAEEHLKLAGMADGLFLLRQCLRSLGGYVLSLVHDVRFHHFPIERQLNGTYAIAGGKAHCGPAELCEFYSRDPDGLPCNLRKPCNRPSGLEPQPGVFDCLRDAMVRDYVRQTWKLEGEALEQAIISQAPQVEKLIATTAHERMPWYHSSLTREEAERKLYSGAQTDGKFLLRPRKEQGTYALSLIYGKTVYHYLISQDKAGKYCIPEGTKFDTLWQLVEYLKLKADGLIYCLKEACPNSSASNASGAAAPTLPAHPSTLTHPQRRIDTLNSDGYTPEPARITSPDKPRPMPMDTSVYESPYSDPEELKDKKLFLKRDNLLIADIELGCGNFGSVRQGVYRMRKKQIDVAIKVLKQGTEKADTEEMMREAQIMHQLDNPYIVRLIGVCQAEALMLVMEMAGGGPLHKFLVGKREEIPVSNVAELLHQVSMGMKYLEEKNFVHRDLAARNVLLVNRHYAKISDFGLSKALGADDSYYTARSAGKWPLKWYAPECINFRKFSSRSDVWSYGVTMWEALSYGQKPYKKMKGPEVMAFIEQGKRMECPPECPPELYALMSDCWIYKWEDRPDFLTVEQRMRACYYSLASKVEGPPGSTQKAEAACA
Put plainly: Binding affinity to human ZAP70 at 200 nM by cell-based competition binding assay relative to control in presence of DTT.

In assay [4] the target is Casein kinase I isoform gamma-2 (Homo sapiens) (UniProt P78368). Kind of assay: Binding affinity to human CSNK1G2 at 200 nM by cell-based competition binding assay relative to control in presence of DTT. Put shortly: as §2
Chain of Casein kinase I isoform gamma-2 (Homo sapiens) (P78368 whole entry, looked up, canonical isoform): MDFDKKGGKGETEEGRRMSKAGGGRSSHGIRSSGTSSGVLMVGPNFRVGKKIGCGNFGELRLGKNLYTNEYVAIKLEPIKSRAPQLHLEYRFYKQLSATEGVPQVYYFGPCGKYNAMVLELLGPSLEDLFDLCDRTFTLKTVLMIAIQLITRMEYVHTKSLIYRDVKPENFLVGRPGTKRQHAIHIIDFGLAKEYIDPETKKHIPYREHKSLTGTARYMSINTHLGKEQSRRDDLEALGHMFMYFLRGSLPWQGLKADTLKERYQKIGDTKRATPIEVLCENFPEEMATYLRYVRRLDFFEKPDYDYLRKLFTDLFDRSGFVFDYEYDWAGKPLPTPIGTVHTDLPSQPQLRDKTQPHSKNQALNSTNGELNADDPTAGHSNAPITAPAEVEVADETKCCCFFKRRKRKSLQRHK
Assay [5] has as its target T2, Serine/threonine-protein kinase Chk1 (Homo sapiens). Put plainly: Binding affinity to human CHEK1 at 200 nM by cell-based competition binding assay relative to control in presence of DTT. The method, boiled down:
as §2

The target in assay [6] is Mast/stem cell growth factor receptor Kit (Homo sapiens) (UniProt P10721). Put plainly: Binding affinity to human KIT at 200 nM by cell-based competition binding assay relative to control in presence of DTT. The method, boiled down:
as §1

In assay [7] the target is Mitogen-activated protein kinase 14 (Homo sapiens) (UniProt Q16539). Kind of assay: Binding affinity to human p38alpha at 200 nM by cell-based competition binding assay relative to control in presence of DTT.
Chain of Mitogen-activated protein kinase 14 (Homo sapiens) (Q16539 whole entry): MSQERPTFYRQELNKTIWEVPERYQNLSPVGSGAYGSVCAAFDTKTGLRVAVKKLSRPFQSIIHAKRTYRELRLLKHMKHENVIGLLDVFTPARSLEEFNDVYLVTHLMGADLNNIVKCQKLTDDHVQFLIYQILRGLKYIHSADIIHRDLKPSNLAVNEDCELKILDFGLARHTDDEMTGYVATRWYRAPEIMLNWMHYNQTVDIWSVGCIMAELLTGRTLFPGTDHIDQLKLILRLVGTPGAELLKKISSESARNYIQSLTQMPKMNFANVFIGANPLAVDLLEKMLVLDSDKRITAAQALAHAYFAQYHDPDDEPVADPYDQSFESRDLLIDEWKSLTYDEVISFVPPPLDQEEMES
Assay [8] deals with Insulin receptor (Homo sapiens) (UniProt P06213). Put plainly: Binding affinity to human INSR at 50 nM by cell-based competition binding assay relative to control in presence of DTT. The method, boiled down:
as §1

For assay [9], the target named is Mast/stem cell growth factor receptor Kit (Homo sapiens) (UniProt P10721). Put plainly: Binding affinity to human KIT at 50 nM by cell-based competition binding assay relative to control in presence of DTT. The method, boiled down: as §1
Chain of Mast/stem cell growth factor receptor Kit (Homo sapiens) (P10721 whole entry): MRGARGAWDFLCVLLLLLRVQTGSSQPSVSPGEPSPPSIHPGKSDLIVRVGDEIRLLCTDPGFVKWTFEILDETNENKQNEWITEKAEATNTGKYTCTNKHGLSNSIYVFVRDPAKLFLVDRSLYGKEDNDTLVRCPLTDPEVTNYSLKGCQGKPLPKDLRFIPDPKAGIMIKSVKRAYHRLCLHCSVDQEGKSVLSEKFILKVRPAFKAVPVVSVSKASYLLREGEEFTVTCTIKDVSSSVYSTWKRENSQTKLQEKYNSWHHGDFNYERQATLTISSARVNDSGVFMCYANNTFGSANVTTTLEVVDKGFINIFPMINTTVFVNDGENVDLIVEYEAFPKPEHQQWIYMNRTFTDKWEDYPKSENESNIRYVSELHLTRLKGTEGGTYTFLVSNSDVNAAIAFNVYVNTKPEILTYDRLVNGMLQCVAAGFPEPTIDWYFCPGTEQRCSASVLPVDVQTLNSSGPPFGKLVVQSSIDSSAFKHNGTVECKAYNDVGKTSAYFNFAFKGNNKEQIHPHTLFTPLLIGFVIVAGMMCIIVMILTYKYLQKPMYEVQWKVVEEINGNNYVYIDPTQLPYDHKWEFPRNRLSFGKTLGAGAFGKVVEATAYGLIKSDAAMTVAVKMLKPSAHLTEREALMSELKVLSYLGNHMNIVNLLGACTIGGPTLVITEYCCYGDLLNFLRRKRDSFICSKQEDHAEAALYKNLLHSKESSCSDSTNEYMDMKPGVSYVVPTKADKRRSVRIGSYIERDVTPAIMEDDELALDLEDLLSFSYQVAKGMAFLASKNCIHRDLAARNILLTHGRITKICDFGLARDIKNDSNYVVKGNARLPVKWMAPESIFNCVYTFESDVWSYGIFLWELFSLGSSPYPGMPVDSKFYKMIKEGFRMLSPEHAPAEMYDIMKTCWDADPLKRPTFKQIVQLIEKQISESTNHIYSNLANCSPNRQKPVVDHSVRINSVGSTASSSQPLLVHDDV
Assay [10] concerns the target Cyclin-dependent kinase 9 (Homo sapiens) (UniProt P50750). Kind of assay: Binding affinity to human CDK9 at 50 nM by cell-based competition binding assay relative to control in presence of DTT. The method, boiled down:
as §2

*1 amine or outer side, *2 acyl side, *3 side chain or, on linkers, in order; H or OH if unused. Where a SMILES comes first, the peptide text is derived from it. Bridges are numbered along the chain shown (N, C = ends). [ ]: non-standard residue; d: D form. The star is where a group is joined. Staurosporine = CO[C@@H]1[C@H](N(C)*)C[C@H]2O[C@]1(C)n1c3ccccc3c3c4c(c5c6ccccc6n2c5c31)C(=O)NC4; Suc = O=C(CCC(=O)[*:2])[*:1]; Dap = NC[C@H](N)C(=O)O; βAla = NCCC(=O)O

Chain of Insulin receptor (Homo sapiens) (P06213 28-758 limits assumed): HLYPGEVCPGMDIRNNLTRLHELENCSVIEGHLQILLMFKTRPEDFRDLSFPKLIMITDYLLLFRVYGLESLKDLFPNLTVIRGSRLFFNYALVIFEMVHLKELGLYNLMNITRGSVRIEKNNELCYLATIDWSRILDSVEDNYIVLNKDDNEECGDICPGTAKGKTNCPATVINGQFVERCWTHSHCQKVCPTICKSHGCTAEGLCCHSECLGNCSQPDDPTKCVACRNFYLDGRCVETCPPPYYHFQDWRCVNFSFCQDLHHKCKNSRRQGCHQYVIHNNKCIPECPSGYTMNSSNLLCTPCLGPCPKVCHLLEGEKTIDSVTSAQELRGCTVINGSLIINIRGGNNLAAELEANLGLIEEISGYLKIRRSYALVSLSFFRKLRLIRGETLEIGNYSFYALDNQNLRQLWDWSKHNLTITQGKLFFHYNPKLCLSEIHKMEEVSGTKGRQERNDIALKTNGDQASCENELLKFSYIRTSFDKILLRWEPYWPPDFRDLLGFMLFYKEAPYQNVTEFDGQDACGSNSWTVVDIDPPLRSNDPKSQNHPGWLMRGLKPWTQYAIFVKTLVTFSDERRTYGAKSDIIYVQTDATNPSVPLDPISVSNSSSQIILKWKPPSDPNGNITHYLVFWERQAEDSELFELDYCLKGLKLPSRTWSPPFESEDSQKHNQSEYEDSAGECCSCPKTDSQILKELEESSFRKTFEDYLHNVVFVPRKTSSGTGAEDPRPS
Chain of Insulin receptor (Homo sapiens) (P06213 763-1382 limits assumed): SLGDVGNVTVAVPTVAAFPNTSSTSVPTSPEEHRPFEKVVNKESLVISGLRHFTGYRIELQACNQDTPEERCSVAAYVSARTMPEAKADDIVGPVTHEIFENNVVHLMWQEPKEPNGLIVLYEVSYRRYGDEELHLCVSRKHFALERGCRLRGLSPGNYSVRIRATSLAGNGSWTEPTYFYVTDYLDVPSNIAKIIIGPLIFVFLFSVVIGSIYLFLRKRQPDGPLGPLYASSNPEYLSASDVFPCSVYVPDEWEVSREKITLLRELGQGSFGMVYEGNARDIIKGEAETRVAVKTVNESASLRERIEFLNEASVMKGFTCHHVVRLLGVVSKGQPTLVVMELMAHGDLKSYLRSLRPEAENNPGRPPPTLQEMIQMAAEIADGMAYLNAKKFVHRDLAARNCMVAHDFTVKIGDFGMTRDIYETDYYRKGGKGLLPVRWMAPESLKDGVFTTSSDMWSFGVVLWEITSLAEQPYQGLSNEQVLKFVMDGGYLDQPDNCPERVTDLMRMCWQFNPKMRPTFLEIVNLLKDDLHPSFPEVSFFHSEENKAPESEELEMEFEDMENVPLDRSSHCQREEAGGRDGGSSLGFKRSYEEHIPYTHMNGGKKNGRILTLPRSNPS
Chain of Cyclin-dependent kinase 9 (Homo sapiens) (P50750 whole entry): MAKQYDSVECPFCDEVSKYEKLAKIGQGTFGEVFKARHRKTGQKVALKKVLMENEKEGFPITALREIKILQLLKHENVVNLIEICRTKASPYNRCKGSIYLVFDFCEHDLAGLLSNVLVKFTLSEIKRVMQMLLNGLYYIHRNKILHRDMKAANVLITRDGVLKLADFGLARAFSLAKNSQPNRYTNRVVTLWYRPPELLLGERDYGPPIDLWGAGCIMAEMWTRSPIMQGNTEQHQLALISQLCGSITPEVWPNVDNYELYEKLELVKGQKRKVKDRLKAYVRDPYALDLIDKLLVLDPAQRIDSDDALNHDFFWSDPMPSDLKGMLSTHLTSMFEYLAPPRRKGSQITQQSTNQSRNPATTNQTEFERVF

In the case of `CO[C@@H]1[C@H](N(C)C(=O)CCC(=O)NCCC(=O)NCCC(=O)NCCC(N)=O)C[C@H]2O[C@]1(C)n1c3ccccc3c3c4c(c5c6ccccc6n2c5c31)C(=O)NC4`, the Activity in [1] came to 3.6%; in [2], 54%.

For `CO[C@@H]1[C@H](N(C)C(=O)CCC(=O)NCCC(=O)NCCC(=O)NCCC(=O)NCCC(=O)NCCC(=O)NCCC(=O)NCCC(=O)N[C@H]2CSSC[C@@H](C(=O)NCC(N)=O)NC(=O)CNC(=O)[C@H](Cc3ccccc3)NC(=O)[C@H](C(C)C)NC(=O)[C@H](CCCNC(=N)N)NC(=O)[C@H](Cc3ccccc3)NC(=O)[C@H](C(C)C)NC2=O)C[C@H]2O[C@]1(C)n1c3ccccc3c3c4c(c5c6ccccc6n2c5c31)C(=O)NC4` ({Staurosporine-Suc-βAla-βAla-βAla-βAla-βAla-βAla-βAla}-CVFRVFGCG-NH2; disulfide 1-8), the Activity came to 16% in assay [3]; 100% in [4]; 60% in assay [5]; 39% in assay [6]; 89% in assay [7].

On to `CO[C@@H]1[C@H](N(C)C(=O)CCC(=O)NCCC(=O)NCCC(=O)NCCC(=O)NCCC(=O)NCCC(=O)NCCC(=O)NCCC(=O)N[C@H]2CNC(=O)C[C@@H](C(N)=O)NC(=O)CNC(=O)[C@H](Cc3ccccc3)NC(=O)[C@H](C(C)C)NC(=O)[C@H](CCCNC(=N)N)NC(=O)[C@H](Cc3ccccc3)NC(=O)[C@H](C(C)C)NC2=O)C[C@H]2O[C@]1(C)n1c3ccccc3c3c4c(c5c6ccccc6n2c5c31)C(=O)NC4` ({Staurosporine-Suc-βAla-βAla-βAla-βAla-βAla-βAla-βAla}-[Dap]VFRVFGD-NH2; lactam 1-8), for which the Activity in assay [8] amounted to 92%; in assay [9], 85%; in assay [10], 99%.

These data come from ChEMBL document CHEMBL1152541, “Staurosporine tethered peptide ligands that target cAMP-dependent protein kinase (PKA): optimization and selectivity profiling” (Bioorg Med Chem, 2009).
